Data reported in ChEMBL document CHEMBL5252546, “Salutaxel, a Conjugate of Docetaxel and a Muramyl Dipeptide (MDP) Analogue, Acts as Multifunctional Prodrug That Inhibits Tumor Growth and Metastasis” (J Med Chem, 2018).
Activity calls are given as the source filed them. The rule behind the calls is not given here.

How the values were obtained:
[1] = Half life in mouse plasma implanted with mouse 4T1 cells at 5.7 mg/kg,iv measured upto 72 hrs; type: ADME, organism-based
4T1 [2] = experiment: Antitumor activity against mouse 4T1 cells xenografted with BALB/c mouse assessed as inhibition of tumor growth at 5.7 mg/kg,iv administrated once per week for 4 weeks; type: functional; conditions: 4T1, 672 h
How it was run: (§1)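 4T1 cells injected into mammary fat pads of BALB/c mice. Dosing iv once per week for 4 weeks, saline vehicle; single-agent arms were given alone or with the peptide component (5b or 6). Endpoints were body weight, tumour volume, tumour weight, lung metastatic nodule count and lung metastasis score. Mean ± SEM, n = 10; ANOVA and Student's t test.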

4T1 [3] = experiment: Antitumor activity against mouse 4T1 cells xenografted with BALB/c mouse assessed as decrease in lung metastasis at 5.7 mg/kg,iv administrated once per week for 4 weeks; type: functional, organism-based; how it was run: as §1
4T1 [4] = experiment: Antitumor activity against mouse 4T1 cells implanted in BALB/c mouse assessed as decrease in lung metastasis at 5.7 mg/kg,iv administrated once per week for 4 weeks in presence of MDA-205 by H and E staining based assay; type: functional, organism-based
How it was run: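 BALB/c mice bearing orthotopic mammary fat pad 4T1 tumors, dosed iv weekly for 4 weeks with saline vehicle as control. Lung sections stained with hematoxylin and eosin and examined by light microscopy at 40× for metastasis, inflammatory infiltration and alveolar wall thickening.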

[5] = Toxicity in BALB/c mouse xenografted with human MDA-MB-231 cells assessed as body weight loss at 5.7 mg/kg,iv administrated once per week for 3 weeks; type: organism-based; conditions: in vivo, 504 h
How it was run: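 Nude BALB/c nu/nu mice received subcutaneous human tumour cells into the right flank. Dosing started at mean tumour volume of 100–120 mm3, iv once weekly for 3 weeks; the taxane arm was an equimolar control. Body weight and overt side effects were monitored. Mean ± SEM, n = 8.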

4T1 [6] = experiment: Antitumor activity against mouse 4T1 cells xenografted with BALB/c mouse assessed as decrease in tumor weight at 5.7 mg/kg,iv administrated once per week for 4 weeks; type: functional, organism-based; how it was run: as §1
4T1 [7] = experiment: Antitumor activity against mouse 4T1 cells xenografted with BALB/c mouse assessed as reduction lung metastatic nodules at 5.7 mg/kg,iv in presence of compound 5b administrated once per week for 4 weeks; type: functional, organism-based; how it was run: as §1
4T1 [8] = experiment: Antitumor activity against mouse 4T1 cells implanted in BALB/c mouse assessed as decrease in lung MMP2 expression level at 5.7 mg/kg,iv administrated once per week for 4 weeks in presence of MDA-205 by western blot assay; type: functional, organism-based
How it was run: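 4T1 cells injected into mammary fat pads of BALB/c mice. Saline vehicle or test article given iv once weekly for 4 weeks. Spleen, lung and tumor lysates immunoblotted for MMP2/MMP9 with β-actin as loading control. Bands averaged over five mice per group, representative of two independent experiments.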

[9] = AUC (0-infinity) in female rat at 2 mg/kg,iv measured upto 24 hrs; type: ADME, organism-based; design: time < 24 hrs, dose 2 mg/kg, route iv; conditions: in vivo
How it was run: (§2)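 Single iv dose: rats 2, 4 or 8 mg/kg by intravenous injection; Beagle dogs 1, 2 or 4 mg/kg by intravenous infusion. Plasma concentration–time data were analysed by sex and pooled. Reported parameters: Cmax, Tmax, AUC0−t, AUC0−∞, MRT0−∞, t1/2, CL, Vss, given as mean ± SD.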

[10] = Stability in mouse hepatocyte assessed as compound remaining at 3 uM incubated upto 120 mins; type: ADME, cell-based; conditions: hepatocytes, 2 h
4T1 [11] = experiment: Antitumor activity against mouse 4T1 cells implanted in BALB/c mouse assessed as decrease in serum IL-6 level at 20 mg/kg,iv administrated once per week for 4 weeks by ELISA; type: functional, organism-based
How it was run: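 4T1 fat-pad model in BALB/c mice, iv 5–20 mg/kg once weekly for 4 weeks, with vehicle and naive groups; serum MMP9, TIMP-1, IL-6 and S100A9 measured by mouse ELISA kits.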

4T1 [12] = experiment: Antitumor activity against mouse 4T1 cells implanted in BALB/c mouse assessed as decrease in lung MMP2 expression level at 5 to 20 mg/kg,iv administrated once per week for 4 weeks by western blot assay; type: functional, organism-based; conditions: dose 5-20 mg/kg
How it was run: (§3)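 4T1 fat-pad model in BALB/c mice, iv once weekly for 4 weeks; MMP9, MMP2 and NOD1 in spleen, lung and tumour by western blot, β-actin loading control; bands averaged over five mice per group, representative of two independent experiments.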

[13] = Stability in human plasma assessed as compound remaining at 1 uM incubated for 6 hrs; type: ADME, cell-free
[14] = Stability in rat hepatocyte assessed as compound remaining at 3 uM incubated upto 120 mins; type: ADME, cell-based; conditions: hepatocytes, 2 h
[15] = AUC (0-t) in rat at 8 mg/kg,iv measured upto 24 hrs; type: ADME, organism-based; design: dose 8 mg/kg, time < 24 hrs, route iv; conditions: in vivo; how it was run: as §2
[16] = Drug metabolism in rat plasma assessed as metabolite docetaxel formation at 4 mg/kg,iv measured after 24 hrs; type: ADME, organism-based; conditions: in vivo
[17] = AUC (0-t) in male Beagle dog at 4 mg/kg,iv measured upto 24 hrs; type: ADME, organism-based, Canis lupus familiaris; design: dose 4 mg/kg, time < 24 hrs, route iv; conditions: in vivo; how it was run: as §2
[18] = Cmax in male rat at 8 mg/kg,iv measured upto 24 hrs; type: ADME, organism-based; design: time < 24 hrs, dose 8 mg/kg, route iv; conditions: in vivo
How it was run: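 Rats were given a single iv injection at 2, 4 or 8 mg/kg. Plasma parent drug and released docetaxel were followed over time. Cmax, Tmax, AUC, MRT, t1/2, CL and Vss were reported for males, females and all animals combined.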

[19] = AUC (0-t) in female rat at 8 mg/kg,iv measured upto 24 hrs; type: ADME, organism-based; design: dose 8 mg/kg, time < 24 hrs, route iv; conditions: in vivo; how it was run: as §2
4T1 [20] = experiment: Antitumor activity against mouse 4T1 cells implanted in BALB/c mouse assessed as decrease in tumor MMP2 expression level at 5 to 20 mg/kg,iv administrated once per week for 4 weeks by western blot assay; type: functional, organism-based; conditions: dose 5-20 mg/kg; how it was run: as §3
[21] = Drug metabolism in rat feces assessed as metabolite docetaxel formation at 4 mg/kg,iv measured after 24 hrs; type: ADME, organism-based; conditions: in vivo
[22] = Half life in Beagle dog at 2 mg/kg,iv measured upto 24 hrs; type: ADME, organism-based, Canis lupus familiaris; conditions: in vivo
[23] = MRT in mouse plasma implanted with mouse 4T1 cells at 10 mg/kg,iv measured upto 72 hrs; type: ADME, organism-based
[24] = AUC (0-infinity) in Beagle dog at 2 mg/kg,iv measured upto 24 hrs; type: ADME, organism-based, Canis lupus familiaris; design: dose 2 mg/kg, time < 24 hrs, route iv; conditions: in vivo; how it was run: as §2
[25] = Stability in rat plasma assessed as compound remaining at 1 uM incubated for 6 hrs; type: ADME, cell-free
[26] = MRT (0 to infinity) in female Beagle dog at 4 mg/kg,iv measured upto 24 hrs; type: ADME, organism-based, Canis lupus familiaris; conditions: in vivo
[27] = AUC (0-infinity) in female rat at 4 mg/kg,iv measured upto 24 hrs; type: ADME, organism-based; design: time < 24 hrs, dose 4 mg/kg, route iv; conditions: in vivo; how it was run: as §2
[28] = Stability in human plasma assessed as compound remaining at 40 uM incubated for 6 hrs; type: ADME, cell-free
[29] = Drug metabolism in human hepatocytes assessed as MDA-205 metabolite formation at 20 uM incubated for 180 mins; type: ADME, cell-based, Hepatocyte; conditions: 3 h
[30] = Clearance in female Beagle dog at 2 mg/kg,iv measured upto 24 hrs; type: ADME, organism-based, Canis lupus familiaris; conditions: in vivo
How it was run: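 Beagle dogs were given a single iv infusion at 1, 2 or 4 mg/kg. Plasma parent drug and released docetaxel were followed over time. Cmax, Tmax, AUC, MRT, t1/2, CL and Vss were reported by sex and for all dogs combined.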

[31] = Drug metabolism in rat urine assessed as metabolite MDA-205 formation at 4 mg/kg,iv measured after 24 hrs; type: ADME, organism-based; conditions: in vivo
[32] = Volume of distribution at steady state in female Beagle dog at 2 mg/kg,iv measured upto 24 hrs; type: ADME, organism-based, Canis lupus familiaris; conditions: in vivo, read-out: Vdss
[33] = MRT (0 to infinity) in male rat at 4 mg/kg,iv measured upto 24 hrs; type: ADME, organism-based; conditions: in vivo

Q: Which half-life [1] does the source give for `CC(=O)O[C@@]12CO[C@@H]1C[C@H](O)[C@@]1(C)C(=O)[C@H](O)C3=C(C)[C@@H](OC(=O)[C@H](O)[C@@H](NC(=O)OC(C)(C)C)c4ccccc4)C[C@@](O)([C@@H](OC(=O)c4ccccc4)[C@H]21)C3(C)C` [DOCETAXEL ANHYDROUS] here?
A: Its half-life is 217 min.

Q: And the inhibition in vivo at 5.7 mg/kg (4T1 [2])?
A: The inhibition in vivo at 5.7 mg/kg was 19.6%.

Q: And the Activity (4T1 [3])?
A: The Activity was “Active”.

Q: And the Activity (4T1 [4])?
A: Its Activity is “Active”.

Q: What about the Activity [5] of the same compound?
A: The Activity was “Non-Toxic”.

Q: What about the Activity (4T1 [6]) of the same compound?
A: The Activity was “Active”.

Q: What about the Activity (4T1 [7]) of the same compound?
A: The Activity was “inactive”.

Q: What about the Activity (4T1 [8]) of the same compound?
A: Its Activity is “inactive”.

Q: With `CC(=O)O[C@@]12CO[C@@H]1C[C@H](O)[C@@]1(C)C(=O)[C@H](O)C3=C(C)[C@@H](OC(=O)[C@H](OC(=O)CCC(=O)NCCCC[C@H](NC(=O)CC[C@@H](NC(=O)[C@H](C)NC(=O)/C=C/c4ccc(F)cc4Cl)C(N)=O)C(=O)O)[C@@H](NC(=O)OC(C)(C)C)c4ccccc4)C[C@@](O)([C@@H](OC(=O)c4ccccc4)[C@H]21)C3(C)C` as the compound, how does the AUC(0-inf) [9] read?
A: Its AUC(0-inf) is 4330 ng·h/mL.

Q: What about the Stability [10] of the same compound?
A: Its Stability is “Stable”.

Q: And the Activity (4T1 [11])?
A: The Activity was “Active”.

Q: And the Activity (4T1 [12])?
A: Its Activity is “inactive”.

Q: And the Stability [13]?
A: Its Stability is “Stable”.

Q: And the Stability [14]?
A: Its Stability is “Stable”.

Q: And the AUC(0-t) at 24 h [15]?
A: Its AUC(0-t) at 24 h is 45800 ng·h/mL.

Q: What about the Drug metabolism [16] of the same compound?
A: Its Drug metabolism is “Metabolite_Detected”.

Q: And the AUC(0-t) at 24 h [17]?
A: Its AUC(0-t) at 24 h is 15200 ng·h/mL.

Q: And the Cmax [18]?
A: Its Cmax is 61.9 µg/mL.

Q: What about the AUC(0-t) at 24 h [19] of the same compound?
A: The AUC(0-t) at 24 h was 39300 ng·h/mL.

Q: What about the Activity (4T1 [20]) of the same compound?
A: Its Activity is “inactive”.

Q: And the Drug metabolism [21]?
A: Its Drug metabolism is “Metabolite_Detected”.

Q: What about the half-life [22] of the same compound?
A: Its half-life is 30.5 min.

Q: What about the MRT [23] of the same compound?
A: Its MRT is 27 min.

Q: What about the AUC(0-inf) [24] of the same compound?
A: The AUC(0-inf) was 5950 ng·h/mL.

Q: And the Stability [25]?
A: The Stability was “Stable”.

Q: And the MRT inf [26]?
A: The MRT inf was 26 min.

Q: What about the AUC(0-inf) [27] of the same compound?
A: The AUC(0-inf) was 13000 ng·h/mL.

Q: And the Stability [28]?
A: The Stability was “Stable”.

Q: And the Drug metabolism [29]?
A: The Drug metabolism was “Metabolite_Detected”.

Q: And the clearance [30]?
A: The clearance was 5.04 mL/min/kg.

Q: And the Drug metabolism [31]?
A: Its Drug metabolism is “Metabolite_Detected”.

Q: What about the Vd [32] of the same compound?
A: Its Vd is 0.077 L/kg.

Q: And the MRT inf [33]?
A: Its MRT inf is 22.5 min.
